Residue numbers refer to the chain shown, from its start. Calls of active or inactive are those of the source. The calls are words filed in the database; no cut-off is given here.
Assays:
Assay type in all cases: cell-based
[1] = tested on: T1, Trace amine-associated receptor 1 (Homo sapiens), Q96RJ0 [F268A]; experiment: Agonist activity against TAAR1 F268A mutant (unknown origin) expressed in HEK293 cells assessed as increase in cAMP accumulation incubated for 30 mins by HTRF assay; details: filed as agonist
T1 sequence (whole entry): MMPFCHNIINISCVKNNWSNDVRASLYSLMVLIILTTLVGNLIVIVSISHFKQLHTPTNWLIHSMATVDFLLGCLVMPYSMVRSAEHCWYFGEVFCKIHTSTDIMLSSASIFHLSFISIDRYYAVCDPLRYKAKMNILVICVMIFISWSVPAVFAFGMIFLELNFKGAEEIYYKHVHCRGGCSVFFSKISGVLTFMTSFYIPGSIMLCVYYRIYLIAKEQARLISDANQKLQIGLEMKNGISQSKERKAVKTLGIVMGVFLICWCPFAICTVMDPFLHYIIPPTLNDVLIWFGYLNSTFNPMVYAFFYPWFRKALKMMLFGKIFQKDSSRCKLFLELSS
In short: (§1)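 HEK293 cells harvested 48 h after transfection with plasmid at 1 μg mL–1; 8000 cells per well incubated 30 min at 37 °C with agonist over 10–4 to 10–10 M. cAMP read by HTRF (d2-cAMP plus Eu-cryptate antibody, 1 h room temperature; excitation 330 nm, emission 620/665 nm). pEC50 and Emax from dose–response curves; mean ± s.e.m. of three independent experiments, each in technical triplicate.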

[2] = tested on: T2, Trace amine-associated receptor 1 (Homo sapiens), Q96RJ0 [V184A]; experiment: Agonist activity against TAAR1 V184A mutant (unknown origin) expressed in HEK293 cells assessed as increase in cAMP accumulation incubated for 30 mins by HTRF assay; in short: as §1
T2 sequence (whole entry): T1 sequence (whole entry) with V184A, A268F

[3] = tested on: T3, Trace amine-associated receptor 1 (Homo sapiens), Q96RJ0 [I290A]; experiment: Agonist activity against TAAR1 I290A mutant (unknown origin) expressed in HEK293 cells assessed as fold increase in cAMP accumulation incubated for 30 mins by HTRF assay relative to control; details: filed as agonist
T3 sequence (whole entry): T1 sequence (whole entry) with A268F, I290A

[4] = tested on: T4, Trace amine-associated receptor 1 (Homo sapiens), Q96RJ0 [Y294A]; experiment: Agonist activity against TAAR1 Y294A mutant (unknown origin) expressed in HEK293 cells assessed as increase in cAMP accumulation incubated for 30 mins by HTRF assay; in short: as §1
T4 sequence (whole entry): T1 sequence (whole entry) with A268F, Y294A

[5] = tested on: T5, Trace amine-associated receptor 1 (Homo sapiens), Q96RJ0 [W264A]; experiment: Agonist activity against TAAR1 W264A mutant (unknown origin) expressed in HEK293 cells assessed as increase in cAMP accumulation incubated for 30 mins by HTRF assay; in short: as §1
T5 sequence (whole entry): T1 sequence (whole entry) with W264A, A268F

[6] = tested on: T6, Trace amine-associated receptor 1 (Homo sapiens), Q96RJ0 [D103A]; experiment: Agonist activity against TAAR1 D103A mutant (unknown origin) expressed in HEK293 cells assessed as increase in cAMP accumulation incubated for 30 mins by HTRF assay; in short: as §1
T6 sequence (whole entry): T1 sequence (whole entry) with D103A, A268F

[7] = tested on: T7, Trace amine-associated receptor 1 (Homo sapiens), Q96RJ0 [F195A]; experiment: Agonist activity against TAAR1 F195A mutant (unknown origin) expressed in HEK293 cells assessed as increase in cAMP accumulation incubated for 30 mins by HTRF assay; in short: as §1
T7 sequence (whole entry): T1 sequence (whole entry) with F185A, A268F

[8] = tested on: T8, Trace amine-associated receptor 1 (Homo sapiens), Q96RJ0 [I104A]; experiment: Agonist activity against TAAR1 I104A mutant (unknown origin) expressed in HEK293 cells assessed as increase in cAMP accumulation incubated for 30 mins by HTRF assay; in short: as §1
T8 sequence (whole entry): T1 sequence (whole entry) with I104A, A268F

[9] = tested on: T9, Trace amine-associated receptor 1 (Homo sapiens), Q96RJ0 [F186A]; experiment: Agonist activity against TAAR1 F186A mutant (unknown origin) expressed in HEK293 cells assessed as increase in cAMP accumulation incubated for 30 mins by HTRF assay; in short: as §1
T9 sequence (whole entry): T1 sequence (whole entry) with F186A, A268F

[10] = tested on: T10, Trace amine-associated receptor 1 (Homo sapiens), Q96RJ0 [F267A]; experiment: Agonist activity against TAAR1 F267A mutant (unknown origin) expressed in HEK293 cells assessed as increase in cAMP accumulation incubated for 30 mins by HTRF assay; in short: as §1
T10 sequence (whole entry): T1 sequence (whole entry) with F267A, A268F

[11] = tested on: T11, Trace amine-associated receptor 1 (Homo sapiens), Q96RJ0 [G293A]; experiment: Agonist activity against TAAR1 G293A mutant (unknown origin) expressed in HEK293 cells assessed as increase in cAMP accumulation incubated for 30 mins by HTRF assay; in short: as §1
T11 sequence (whole entry): T1 sequence (whole entry) with A268F, G293A

SMILES	Activity [1]	Activity ([2]; filed as agonist)	fold change (FC) [3]	Activity [4]	Activity [5]	Activity [6]	Activity [7]	Activity [8]	Activity [9]	Activity [10]	Activity [11]	Activity [2]
CN[C@@H](C)Cc1ccccc1	Active	Active	6	inactive	inactive	inactive	inactive	inactive	inactive	inactive	inactive	–
NCCc1ccccc1	Active	–	–	–	–	–	–	–	inactive	–	–	inactive
